Assay results taken from ChEMBL document CHEMBL3734660, “Inhibitory effect of cytotoxic stilbenes related to resveratrol on the expression of the VEGF, hTERT and c-Myc genes” (Eur J Med Chem, 2015).
≈ marks a conversion by molar mass, not a printed value.

Assays:
HT-29 [1] = test: Cytotoxicity against human HT-29 cells assessed inhibition of cell proliferation after 3 days by MTT assay; settings: HT-29, 72 h
HT-29 [2] = test: Inhibition of VEGF protein secretion in human HT-29 cells at 3 ng/mL after 72 hrs by ELISA relative to control; format: functional; parameters: scale not given: the % may be the effect or the level left
MCF7 [3] = test: Down regulation of c-Myc gene expression in human MCF7 cells at 1 ng/mL after 48 hrs by RT-qPCR analysis relative to control; format: functional
Summary of the method: (§1)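 HT-29 or MCF-7 cells grown to 70–80% confluence, serum-starved 24 h, then exposed to compound in DMSO for 48 h; DMSO-only control. Total RNA extracted and transcript measured by RT-qPCR, normalized to β-actin and expressed as percentage of control. At least three measurements; mean ± SEM; one-sample t-test.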

MCF7 [4] = test: Cytotoxicity against human MCF7 cells assessed inhibition of cell proliferation after 3 days by MTT assay; settings: MCF7, 72 h
HT-29 [5] = test: Down regulation of VEGF gene expression in human HT-29 cells at 2 ng/mL after 48 hrs by RT-qPCR analysis relative to control; format: functional
Summary of the method: as §1

MCF7 [6] = test: Potency index, ratio of compound activity to resveratrol activity for down regulation of hTERT gene expression in human MCF7 cells; format: functional
[7] = Selectivity ratio of IC50 for HEK293 cells to IC50 for human HT-29 cells; format: ADME, cell-based; settings: HEK293 cells versus HT-29 cells, read-out: Ratio IC50
HT-29 [8] = test: Down regulation of c-Myc gene expression in human HT-29 cells at 3 ng/mL after 48 hrs by RT-qPCR analysis relative to control; format: functional
Summary of the method: as §1

HT-29 [9] = test: Down regulation of c-Myc gene expression in human HT-29 cells at 1 ng/mL after 48 hrs by RT-qPCR analysis relative to control; format: functional
Summary of the method: as §1

[10] = Inhibition of VEGF protein secretion in human HT-29 cells at 2 ng/mL after 72 hrs by ELISA relative to control; format: functional; parameters: scale not given: the % may be the effect or the level left
HT-29 [11] = test: Down regulation of hTERT gene expression in human HT-29 cells at 3 ng/mL after 48 hrs by RT-qPCR analysis relative to control; format: functional
Summary of the method: as §1

MCF7 [12] = test: Down regulation of hTERT gene expression in human MCF7 cells at 1 ng/mL after 48 hrs by RT-qPCR analysis relative to control; format: functional
Summary of the method: as §1

MCF7 [13] = test: Inhibition of VEGF protein secretion in human MCF7 cells at 1 ng/mL after 72 hrs by ELISA relative to control; format: functional; parameters: scale not given: the % may be the effect or the level left
HT-29 [14] = test: Potency index, ratio of compound activity to resveratrol activity for down regulation of hTERT gene expression in human HT-29 cells; format: functional
MCF7 [15] = test: Potency index, ratio of compound activity to resveratrol activity for down regulation of c-Myc gene expression in human MCF7 cells; format: functional
HT-29 [16] = test: Potency index, ratio of compound activity to resveratrol activity for down regulation of c-Myc gene expression in human HT-29 cells; format: functional
MCF7 [17] = test: Down regulation of VEGF gene expression in human MCF7 cells at 2 ng/mL after 48 hrs by RT-qPCR analysis relative to control; format: functional
Summary of the method: as §1

MCF7 [18] = test: Inhibition of VEGF protein secretion in human MCF7 cells at 2 ng/mL after 72 hrs by ELISA relative to control; format: functional; parameters: scale not given: the % may be the effect or the level left
HT-29 [19] = test: Down regulation of VEGF gene expression in human HT-29 cells at 1 ng/mL after 48 hrs by RT-qPCR analysis relative to control; format: functional
Summary of the method: as §1

HEK293 = test: Cytotoxicity against HEK293 cells assessed inhibition of cell proliferation after 3 days by MTT assay; settings: Homo sapiens, HEK293, 72 h
MCF7 [20] = test: Potency index, ratio of compound activity to resveratrol activity for down regulation of VEGF gene expression in human MCF7 cells; format: functional
HT-29 [21] = test: Inhibition of VEGF protein secretion in human HT-29 cells at 1 ng/mL after 72 hrs by ELISA relative to control; format: functional; parameters: scale not given: the % may be the effect or the level left
HT-29 [22] = test: Down regulation of c-Myc gene expression in human HT-29 cells at 2 ng/mL after 48 hrs by RT-qPCR analysis relative to control; format: functional
Summary of the method: as §1

MCF7 [23] = test: Down regulation of hTERT gene expression in human MCF7 cells at 2 ng/mL after 48 hrs by RT-qPCR analysis relative to control; format: functional
Summary of the method: as §1

MCF7 [24] = test: Down regulation of c-Myc gene expression in human MCF7 cells at 2 ng/mL after 48 hrs by RT-qPCR analysis relative to control; format: functional
Summary of the method: as §1

HT-29 [25] = test: Down regulation of VEGF gene expression in human HT-29 cells at 3 ng/mL after 48 hrs by RT-qPCR analysis relative to control; format: functional
Summary of the method: as §1

HT-29 [26] = test: Down regulation of hTERT gene expression in human HT-29 cells at 1 ng/mL after 48 hrs by RT-qPCR analysis relative to control; format: functional
Summary of the method: as §1

MCF7 [27] = test: Down regulation of VEGF gene expression in human MCF7 cells at 1 ng/mL after 48 hrs by RT-qPCR analysis relative to control; format: functional
Summary of the method: as §1

[28] = Selectivity ratio of IC50 for HEK293 cells to IC50 for human MCF7 cells; format: ADME, cell-based; settings: HEK293 cells versus MCF7 cells, read-out: Ratio IC50
HT-29 [29] = test: Down regulation of hTERT gene expression in human HT-29 cells at 2 ng/mL after 48 hrs by RT-qPCR analysis relative to control; format: functional
Summary of the method: as §1

MCF7 [30] = test: Down regulation of VEGF gene expression in human MCF7 cells at 10 ug/mL after 48 hrs by RT-qPCR analysis relative to control; format: functional
Summary of the method: as §1

MCF7 [31] = test: Down regulation of c-Myc gene expression in human MCF7 cells at 10 ug/mL after 48 hrs by RT-qPCR analysis relative to control; format: functional
Summary of the method: as §1

HT-29 [32] = test: Inhibition of VEGF protein secretion in human HT-29 cells at 10 ug/mL after 72 hrs by ELISA relative to control; format: functional; parameters: scale not given: the % may be the effect or the level left
HT-29 [33] = test: Down regulation of VEGF gene expression in human HT-29 cells at 10 ug/mL after 48 hrs by RT-qPCR analysis relative to control; format: functional
Summary of the method: as §1

HT-29 [34] = test: Down regulation of c-Myc gene expression in human HT-29 cells at 10 ug/mL after 48 hrs by RT-qPCR analysis relative to control; format: functional
Summary of the method: as §1

MCF7 [35] = test: Inhibition of VEGF protein secretion in human MCF7 cells at 10 ug/mL after 72 hrs by ELISA relative to control; format: functional; parameters: scale not given: the % may be the effect or the level left
MCF7 [36] = test: Down regulation of hTERT gene expression in human MCF7 cells at 10 ug/mL after 48 hrs by RT-qPCR analysis relative to control; format: functional
Summary of the method: as §1

HT-29 [37] = test: Down regulation of hTERT gene expression in human HT-29 cells at 10 ug/mL after 48 hrs by RT-qPCR analysis relative to control; format: functional
Summary of the method: as §1

COc1ccc(/C=C/c2ccc(N)cc2)cc1
IC50 (HT-29 [1]): 0.0036 µg/mL (≈ 0.016 µM) | Activity (HT-29 [2]): 59% | Activity (MCF7 [3]): 54% | IC50 (MCF7 [4]): 0.0021 µg/mL (≈ 0.00932 µM) | Activity (HT-29 [5]): 66% | Ratio (MCF7 [6]): 3000 | selectivity ratio [7]: 3.4 | Activity (HT-29 [8]): 69% | Activity (HT-29 [9]): 88% | Activity [10]: 84% | Activity (HT-29 [11]): 48% | Activity (MCF7 [12]): 80% | Activity (MCF7 [13]): 100% | Ratio (HT-29 [14]): 3000 | Ratio (MCF7 [15]): 3000 | Ratio (HT-29 [16]): 3000 | Activity (MCF7 [17]): 36% | Activity (MCF7 [18]): 75% | Activity (HT-29 [19]): 65% | IC50 (HEK293): 0.012 µg/mL (≈ 0.0533 µM) | Ratio (MCF7 [20]): 5000 | Activity (HT-29 [21]): 92% | Activity (HT-29 [22]): 71% | Activity (MCF7 [23]): 51% | Activity (MCF7 [24]): 30% | Activity (HT-29 [25]): 67% | Activity (HT-29 [26]): 100% | Activity (MCF7 [27]): 48% | selectivity ratio [28]: 5.7 | Activity (HT-29 [29]): 100%

Oc1ccc(/C=C/c2cc(O)cc(O)c2)cc1 [RESVERATROL]
IC50 (HT-29 [1]): 34.1 µg/mL (≈ 149 µM) | IC50 (MCF7 [4]): 16.1 µg/mL (≈ 70.5 µM) | selectivity ratio [7]: 0.2 | Activity (MCF7 [30]): 54% | Activity (MCF7 [31]): 41% | Activity (HT-29 [32]): 78% | IC50 (HEK293): 7.1 µg/mL (≈ 31.1 µM) | Activity (HT-29 [33]): 65% | Activity (HT-29 [34]): 51% | Activity (MCF7 [35]): 100% | Activity (MCF7 [36]): 77% | selectivity ratio [28]: 0.4 | Activity (HT-29 [37]): 57%
